Assay outcomes: PubChem BioAssay, several laboratories
ABHD5-PLIN5 inh: ABHD5-PLIN5 protein interaction inhibition. Split G. princeps luciferase complementation, luminescence, 4 h. inhibition, % at 4 µM. hit rate 0.78% among 360,000;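 active means inhibition above the mean inhibition across every tested compound plus 3 SD, cut at about 22% in these data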
NadD inh: NadD (S. aureus) enzyme inhibition | purified NadD enzyme, colorimetric absorbance read-out | hit rate 0.78% among 360,000 | inhibition, % at 20 µM; in the data active means inhibition above about 26%
HCV core dimer: blocks dimerization of HCV core protein; hit rate 0.33% among 300,000; inhibition, % at 5 µM; TR-FRET GST/Flag-core106 dimerization, 1536-well; AID 1899;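 active means inhibition above the mean of all tested compounds plus 3 SD, set per screening campaign, cut at about 45% in these data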
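Assay system: GST-tagged and Flag-tagged HCV core protein residues 1-106 / Times: compound-protein-antibody incubation 4 h at 22.5 °C / Signal: time-resolved FRET, ex 340 nm, em 617 and 671 nm / Evaluation: % inhibition based on acceptor/donor emission ratio / Benchmarks: wells lacking GST-core106 and wells with excess unlabelled core106 / Repeats: singlicate, one well per compound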
rCAG RNA binder: r(CAG) repeat RNA binding | AID 651821 | hit rate 1.3% among 370,000 | inhibition, % at 3 µM | TO-PRO-1 dye displacement fluorescence;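 active means inhibition above the plate cutoff, the mean of all test compounds on that plate plus 3 SD, cut at about 35% in these data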;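 further: higher means more dye released from RNA so lower well fluorescence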
ABHD5 PLIN5 conf: confirmation of human ABHD5-PLIN5 interaction inhibitors; shares compounds with ABHD5-PLIN5 inh; biochemical ABHD5-PLIN5 interaction, luminescence; inhibition, % at 4 µM; hit rate 67% among 2,200; AID 651612; in the data active means inhibition above about 23%
HNF4 counter: HNF4 split-luciferase signal hit, counter-screen | shares compounds with ABHD5-PLIN5 inh | HNF4 dimerization, luminescence, biochemical | inhibition, % at 4 µM | hit rate 77% among 2,200 | AID 651674;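 active means mean inhibition across replicate wells exceeding the computed hit threshold, cut at about 13% in these data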;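 further: light from luciferase halves that rejoin when HNF4 fusion proteins dimerize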
Of the large screens only hits and unclear results are named; the others gave an inactive call (follow-up assays come after a bar, where shown). Sampled rows, rich in hits. Any-hit rate of the full collection: about 2.6%.

CC1(C)CC2(C)OC2C2(C1)N=NC(=Nc1ccccc1)O2 (centres undefined)	none (no result: HCV core dimer, rCAG RNA binder)
CC(C(c1ccc2c(c1)OCO2)c1c(N)n(C)c(=O)n(C)c1=O)[N+](=O)[O-] (centres undefined)	ABHD5-PLIN5 inh 33 | ABHD5 PLIN5 conf inactive | HNF4 counter inactive
CC(C)(C)c1ccc(CC(=O)N2CCC2(C)C(=O)NS(=O)(=O)c2cccc(C#N)c2)cc1 (centres undefined)	none (no result: HCV core dimer)
Cc1ccc(-c2cc(C(=O)N3CCOCC3)c3ccccc3n2)o1	none (no result: HCV core dimer)
CCCCC[C@@H](/C=C/C1C(=O)C=C[C@H]1C/C=C\CCCC(=O)OC)OC(C)=O (some centres undefined)	ABHD5-PLIN5 inh 28 (no result: HCV core dimer) | ABHD5 PLIN5 conf 42 | HNF4 counter 63
O=C1CC(/C=C/c2ccccc2)=Nc2ccccc2N1	none
C#CCOCCOCCOCCNc1nc(N2CCN(C(=O)CCCCCCCCCCNC(=O)[C@@H](CCC(=O)O)n3cc(CCCCCN)nn3)CC2)nc(N2CCN(C(=O)CCCCCCCCCCNC(=O)[C@H](CO)n3cc(CCCCCN)nn3)CC2)n1	ABHD5-PLIN5 inh 36 (no result: rCAG RNA binder) | ABHD5 PLIN5 conf inactive | HNF4 counter inactive
C#CCOCCOCCOCCNc1nc(N2CCN(C(=O)Cn3cc(CCCCN)nn3)CC2)nc(N2CCN(C(=O)Cn3cc(CC(C)O)nn3)CC2)n1 (centres undefined)	none
COc1ccc(OC)c(-c2csc(NC(=O)COC(=O)C3CCC3)n2)c1	none (no result: HCV core dimer)
Cc1ccccc1C(=O)NC1CCCCN(Cc2cccc(C(F)(F)F)c2)C1=O (centres undefined)	none (no result: ABHD5-PLIN5 inh, NadD inh, HCV core dimer)
COC/C=C/C1=CC2=CC(=O)C(C)(OC(=O)c3cnc4ccccc4n3)C(=O)C2=CN1c1ccccc1 (centres undefined)	none (no result: ABHD5-PLIN5 inh, NadD inh)
C=C(C)[C@@H]1CC2=C(OC)C(CC=C(C)C)(CC=C(C)C)C(=O)C(C(=O)c3ccccc3)=C2O1	none (no result: ABHD5-PLIN5 inh, NadD inh, HCV core dimer)
COc1ccc(-c2cc(C(F)(F)F)nc(S(=O)(=O)CCCC(=O)Nc3cccnc3Cl)n2)cc1OC	ABHD5-PLIN5 inh 24 (no result: HCV core dimer) | ABHD5 PLIN5 conf 33 | HNF4 counter 50
C#CCOCCOCCOCCNc1nc(N2CCN(C(=O)CCCCCCCCCCNC(=O)[C@@H](CCC(=O)O)n3cc(CCCCCN)nn3)CC2)nc(N2CCN(C(=O)CCCCCCCCCCNC(=O)[C@H](CCCCN)n3cc(C[C@@H](C)CC)nn3)CC2)n1	ABHD5-PLIN5 inh 41, NadD inh 36 (no result: rCAG RNA binder) | ABHD5 PLIN5 conf inactive | HNF4 counter inactive
O=C1NC(=O)/C(=C/c2cccc([N+](=O)[O-])c2)N1	none
CCN1C/C(=C/c2cccc([N+](=O)[O-])c2)C(=O)/C(=C/c2cccc([N+](=O)[O-])c2)C1	ABHD5-PLIN5 inh 40 | ABHD5 PLIN5 conf 102 | HNF4 counter 97
O=C(/C=C/c1ccc(Br)cc1)c1ccco1	ABHD5-PLIN5 inh 79 | ABHD5 PLIN5 conf 99 | HNF4 counter 99
COc1cccc(/C=C2/Sc3ccc(C(=O)NC4CC4)cc3NC2=O)c1	none (no result: ABHD5-PLIN5 inh, NadD inh, HCV core dimer)
CN(C)CC(C(=O)c1ccccc1)c1ccccc1 (centres undefined)	ABHD5-PLIN5 inh 31 | ABHD5 PLIN5 conf inactive | HNF4 counter 100
O=C(NCCc1ccccc1Cl)[C@@H]1CCCN1C(=O)[C@@H](NS(=O)(=O)c1ccc(F)cc1F)C1CCCCC1	none (no result: ABHD5-PLIN5 inh, NadD inh, HCV core dimer)
CC1CCN(S(=O)(=O)c2ccc(NC(=O)Cc3cccs3)cc2)CC1	ABHD5-PLIN5 inh 33, HCV core dimer 65 | ABHD5 PLIN5 conf 44 | HNF4 counter inactive
O=C(/C=C/c1ccc([N+](=O)[O-])cc1)c1ccco1	ABHD5-PLIN5 inh 33 | ABHD5 PLIN5 conf 91 | HNF4 counter 91
Cc1cc(C)c2c(=O)n(CC(=O)N3CCC(N4CCCCC4)CC3)sc2n1	ABHD5-PLIN5 inh 34 | ABHD5 PLIN5 conf 33 | HNF4 counter 98
COc1cc(C(C[N+](=O)[O-])c2c(N)n(C)c(=O)n(C)c2=O)ccc1O (centres undefined)	ABHD5-PLIN5 inh 45 | ABHD5 PLIN5 conf 37 | HNF4 counter 55
N#Cc1c(NCCCO)nc(-c2ccco2)c2c1CCCC2	ABHD5-PLIN5 inh 35 | ABHD5 PLIN5 conf inactive | HNF4 counter 21
CCOC(=O)/C=C/S(=O)(=O)c1ccc(NC(C)=O)cc1	ABHD5-PLIN5 inh 77 | ABHD5 PLIN5 conf 78 | HNF4 counter 109
O=C(c1ccc(Br)cc1)C(CN1CCOCC1)c1ccccc1 (centres undefined)	ABHD5-PLIN5 inh 29 | ABHD5 PLIN5 conf 52 | HNF4 counter 94
COc1cccc(F)c1C(C[N+](=O)[O-])c1c(N)n(C)c(=O)n(C)c1=O (centres undefined)	ABHD5-PLIN5 inh 31 | ABHD5 PLIN5 conf 30 | HNF4 counter 68
